Test results published in paper PMC9710334 (BMJ Open Gastroenterology, 2022).

Columns and labels:
[1] = test system: liver fibrosis in patients with advanced PBC; assay: Paired liver biopsy histology; format: in vivo, human
Method in brief: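 Paired liver biopsies were taken at screening (baseline) and within 2 weeks of the final dose of the 12-cycle iv regimen (280 or 380 mg/m2/4 hours, twice weekly). Sections were stained with Masson's trichrome, H&E and Sirius red. Three independent central pathologists scored the slides blinded, using Knodell and Ishak modified HAI for grade and fibrosis stage. Analysis was descriptive.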

[2] = test system: patients with advanced PBC; assay: Liver stiffness; format: in vivo, human
Method in brief: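 Patients aged 20–74 years with PBC and Scheuer stage III or higher fibrosis on screening biopsy received iv OP-724 at 280 or 380 mg/m2 over 4 hours, twice weekly for 12 cycles. Liver stiffness was measured by FibroScan, and the Child-Pugh score, MELD score and Enhanced Liver Fibrosis score were determined. Prespecified change was from baseline to 12 weeks. Analysis was descriptive, mean±SD, with no statistical testing.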

[3] = test system: P300/β-catenin signalling; settings: ref 20 23; cited from earlier work
CBP/β-catenin = settings: cited from earlier work
[4] = patient P101-01, 12 weeks, baseline 6
[5] = patient P101-02, 12 weeks, baseline 2
[6] = patient P101-02, 12 weeks, baseline 6
[7] = patient P101-04, 12 weeks, baseline 1
[8] = patient P101-07, 12 weeks, baseline 2
[9] = patient P101-07, 12 weeks, baseline 3
[10] = patient P101-08, 12 weeks, baseline 3
[11] = before and after administration
[12] = patient P101-07, 12 weeks, baseline 5
[13] = patient P101-08, 12 weeks, baseline 6

For `C[C@H]1[C@H]2N(C(=O)CN(C)N2C(=O)NCc2ccccc2)[C@@H](Cc2ccc(OP(=O)(O)O)cc2)C(=O)N1Cc1cccc2cccnc12` [OP-724], the “patients with a decrease in the fibrosis stage by 1 or more” value ([1]; paired biopsies, baseline vs 12 weeks, 2/5 patients) was 40%, the “patients with a decrease (improvement) in the mHAI score” value ([1]; paired biopsies, baseline vs 12 weeks, 3/5 patients) was 60% and the “patients with a decrease in the CPA” value ([1]; paired biopsies, baseline vs 12 weeks, three of five patients) was 60%. The “Modified HAI score: Confluent necrosis” value ([1]; patient P101-01, 12 weeks, baseline 0) was 0, the “Modified HAI score: Lobular inflammation” value ([1]; patient P101-01, 12 weeks, baseline 1) was 1 and the “Modified HAI score: Interface hepatitis” value ([1]; patient P101-01, 12 weeks, baseline 2) was 2. For the same molecule, the “Modified HAI score: Portal inflammation” value ([1]; patient P101-01, 12 weeks, baseline 3) was 3, the “Modified HAI score: Stage” value ([1]; patient P101-01, 12 weeks, baseline 4) was 3 and the “Modified HAI score: HAI score” value [1, 4] was 6. The “Collagen proportional area, Sirius red positive area” value (“Collagen proportional area” for short) ([1]; patient P101-01, 12 weeks, baseline 7.8010627) was 2.739%, the “Modified HAI score: Confluent necrosis” value ([1]; patient P101-02, 12 weeks, baseline 0) was 0 and the “Modified HAI score: Interface hepatitis” value [1, 5] was 1. For the same molecule, the “Modified HAI score: Lobular inflammation” value [1, 5] was 1, the “Modified HAI score: Portal inflammation” value [1, 5] was 1 and the “Collagen proportional area” value ([1]; patient P101-02, 12 weeks, baseline 4.9477138) was 3.714%. The “Modified HAI score: Stage” value ([1]; patient P101-02, 12 weeks, baseline 5) was 5, the “Modified HAI score: HAI score” value [1, 6] was 3 and the “Modified HAI score: Confluent necrosis” value ([1]; patient P101-04, 12 weeks, baseline 0) was 1. For the same molecule, the “Modified HAI score: Lobular inflammation” value [1, 7] was 2, the “Modified HAI score: Portal inflammation” value [1, 7] was 3 and the “Modified HAI score: Interface hepatitis” value ([1]; patient P101-04, 12 weeks, baseline 2) was 3. For the same molecule, the “Modified HAI score: Stage” value ([1]; patient P101-04, 12 weeks, baseline 3) was 5, the “Modified HAI score: HAI score” value ([1]; patient P101-04, 12 weeks, baseline 4) was 9 and the “Collagen proportional area” value ([1]; patient P101-04, 12 weeks, baseline 6.8891091) was 7.584%. The “Modified HAI score: Confluent necrosis” value [1, 8] was 0, the “Modified HAI score: Interface hepatitis” value [1, 8] was 2 and the “Modified HAI score: Lobular inflammation” value [1, 9] was 2. For the same molecule, the “Modified HAI score: Portal inflammation” value [1, 9] was 2, the “Modified HAI score: Stage” value [1, 9] was 3 and the “Collagen proportional area” value ([1]; patient P101-07, 12 weeks, baseline 3.8731926) was 3.646%. The “Modified HAI score: HAI score” value ([1]; patient P101-07, 12 weeks, baseline 10) was 6, the “Modified HAI score: Confluent necrosis” value [1, 10] was 0 and the “Modified HAI score: Lobular inflammation” value [1, 10] was 3. For the same molecule, the “Modified HAI score: Portal inflammation” value [1, 10] was 2, the “Modified HAI score: Interface hepatitis” value ([1]; patient P101-08, 12 weeks, baseline 4) was 1 and the “Modified HAI score: Stage” value ([1]; patient P101-08, 12 weeks, baseline 5) was 2. The “Collagen proportional area” value ([1]; patient P101-08, 12 weeks, baseline 7.7587483) was 3.484%, the “Modified HAI score: HAI score” value ([1]; patient P101-08, 12 weeks, baseline 13) was 6 and the “septal thickness in liver parenchyma, Masson's trichrome staining” value ([1]; patients P101-01 and P101-08, after OP-724 administration) was “reduction in septal thickness”. For the same molecule, the “change in mean CP score” value ([2]; 12 weeks after administration) was “no changes”, the “change in mean MELD score” value ([2]; 12 weeks after administration) was “no changes” and the “change in Enhanced Liver Fibrosis score” value [2, 11] was “no significant change”. The “change in liver stiffness by FibroScan” value [2, 11] was “no significant change”, the ELF score ([2]; patient P101-01, 12 weeks, baseline 1.2) was 0.9 and the Child-Pugh score [2, 4] was 7. For the same molecule, the FibroScan ([2]; patient P101-01, 12 weeks, baseline 9.1) was 8.9 kPa, the MELD score ([2]; patient P101-01, 12 weeks, baseline 15) was 15 and the ELF score ([2]; patient P101-02, 12 weeks, baseline 0.78) was 0.24. It also gave an MELD score [2, 5] of 2, a Child-Pugh score [2, 6] of 6 and a FibroScan ([2]; patient P101-02, 12 weeks, baseline 40.3) of 33.8 kPa. For the same molecule, the ELF score ([2]; patient P101-04, 12 weeks, baseline 2.46) was 3.16, the MELD score ([2]; patient P101-04, 12 weeks, baseline 6) was 8 and the Child-Pugh score ([2]; patient P101-04, 12 weeks, baseline 7) was 7. The FibroScan ([2]; patient P101-04, 12 weeks, baseline 26.3) was 23.6 kPa, the Child-Pugh score [2, 12] was 5 and the MELD score [2, 12] was 5. For the same molecule, the FibroScan ([2]; patient P101-07, 12 weeks, baseline 11.6) was 9.2 kPa, the ELF score ([2]; patient P101-07, 12 weeks, baseline −0.1) was −0.07 and the ELF score ([2]; patient P101-08, 12 weeks, baseline 0.96) was 1.48. The Child-Pugh score [2, 13] was 6, the MELD score [2, 13] was 6 and the FibroScan ([2]; patient P101-08, 12 weeks, baseline 22.3) was 36.3 kPa. The “inhibition of P300/β-catenin signalling” value [3] was “does not inhibit” and the “inhibition of the interaction between CBP and β-catenin” value (CBP/β-catenin) was “selectively inhibits”.
